Test results taken from ChEMBL document CHEMBL4270642, “Boronic ester-linked macrocyclic lipopeptides as serine protease inhibitors targeting Escherichia coli type I signal peptidase” (Eur J Med Chem, 2018).
pIC50: −log10 of the molar value. ≈ marks a conversion by molar mass, not a printed value. Square brackets hold non-standard residues; d marks the D form. Peptide text beside a SMILES is read from it. * marks the point of attachment. Benzoyl(4-(4-hexylphenyl)) = CCCCCCc1ccc(-c2ccc(C(=O)*)cc2)cc1; X1 = C[C@H](N*)B1OC2C[C@@H]3C[C@@H](C3(C)C)[C@]2(C)O1; Orn = NCCC[C@H](N)C(=O)O

Tests used:
[1] = biological target: Signal peptidase I (Escherichia coli K-12) (UniProt P00803); assay: Inhibition of Escherichia coli type 1 signal peptidase lepB assessed as residual activity at 0.0195 uM preincubated for 10 mins followed by Dabcyl-VGGTATAYGAFSRPGLE-(EDANS)-OH substrate addition measured after 2 hrs by FRET based assay (reference value: 100%)
Signal peptidase I (Escherichia coli K-12), sequence (P00803 whole entry): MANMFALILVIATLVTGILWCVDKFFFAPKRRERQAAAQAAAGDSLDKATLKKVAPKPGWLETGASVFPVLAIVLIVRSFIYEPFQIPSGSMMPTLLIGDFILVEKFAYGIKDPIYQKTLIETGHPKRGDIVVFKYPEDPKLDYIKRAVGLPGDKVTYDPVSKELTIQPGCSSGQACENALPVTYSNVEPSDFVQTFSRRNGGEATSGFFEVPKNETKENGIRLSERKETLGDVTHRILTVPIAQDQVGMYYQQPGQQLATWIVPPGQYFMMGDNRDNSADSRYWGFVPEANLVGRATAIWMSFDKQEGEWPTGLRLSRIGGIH
In short: (§1)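 EcLepB (about 50 nM estimated) preincubated 10 min with compound. Reaction started with Dabcyl/EDANS FRET peptide at 8 µM final (Km 20 µM). Fluorescence followed continuously at 535 nm, 22 °C, for 2 h. Cleavage rates plotted against inhibitor concentration; IC50 from non-linear regression of sigmoidal dose-response curves.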

Pseudomonas aeruginosa [2] = assay: Antibacterial activity against Pseudomonas aeruginosa PAO1 after 16 to 20 hrs by broth microdilution method; format: functional
In short: (§2)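 Broth microdilution in cation-adjusted Mueller-Hinton II per EUCAST/CLSI; two-fold compound series 64 down to 0.25 µg/mL final. Inoculum from fresh colonies (non-selective agar, 18-24 h, 35 ± 2 °C), adjusted to 0.5 McFarland, diluted to about 5 × 10^5 CFU/mL final. Static incubation 16-20 h at 35 ± 2 °C; MIC read visually as complete growth inhibition against medium-only wells.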

[3] = biological target: Signal peptidase I (Escherichia coli K-12) (UniProt P00803); assay: Inhibition of Escherichia coli type 1 signal peptidase lepB assessed as residual activity at 1.25 uM preincubated for 10 mins followed by Dabcyl-VGGTATAYGAFSRPGLE-(EDANS)-OH substrate addition measured after 2 hrs by FRET based assay (reference value: 100%); in short: as §1
[4] = biological target: Signal peptidase I (Escherichia coli K-12) (UniProt P00803); assay: Inhibition of Escherichia coli type 1 signal peptidase lepB assessed as residual activity at 0.0049 uM preincubated for 10 mins followed by Dabcyl-VGGTATAYGAFSRPGLE-(EDANS)-OH substrate addition measured after 2 hrs by FRET based assay (reference value: 100%); in short: as §1
[5] = biological target: Signal peptidase I (Escherichia coli K-12) (UniProt P00803); assay: Inhibition of Escherichia coli type 1 signal peptidase lepB assessed as residual activity at 10 uM preincubated for 10 mins followed by Dabcyl-VGGTATAYGAFSRPGLE-(EDANS)-OH substrate addition measured after 2 hrs by FRET based assay (reference value: 100%); in short: as §1
Escherichia coli [6] = assay: Antibacterial activity against tolC deficient Escherichia coli CH3130 after 16 to 20 hrs by broth microdilution method; format: functional; in short: as §2
[7] = biological target: Signal peptidase I (Escherichia coli K-12) (UniProt P00803); assay: Inhibition of Escherichia coli type 1 signal peptidase lepB assessed as residual activity at 0.625 uM preincubated for 10 mins followed by Dabcyl-VGGTATAYGAFSRPGLE-(EDANS)-OH substrate addition measured after 2 hrs by FRET based assay (reference value: 100%); in short: as §1
[8] = biological target: Signal peptidase I (Escherichia coli K-12) (UniProt P00803); assay: Inhibition of Escherichia coli type 1 signal peptidase lepB assessed as residual activity at 5 uM preincubated for 10 mins followed by Dabcyl-VGGTATAYGAFSRPGLE-(EDANS)-OH substrate addition measured after 2 hrs by FRET based assay (reference value: 100%); in short: as §1
Escherichia coli [9] = assay: Antibacterial activity against Escherichia coli D22 CGSG 5163 harboring Ips mutant after 16 to 20 hrs by broth microdilution method; format: functional
In short: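 Broth microdilution in cation-adjusted Mueller-Hinton II broth, following EUCAST and CLSI guidelines. Two-fold series at final concentrations 64 down to 0.25 µg/mL, with medium-only and growth controls. Inoculum from fresh colonies (18-24 h, 35 °C ± 2 °C) adjusted to 0.5 McFarland, final ≈5 × 10^5 CFU/mL. Plates incubated unshaken 16-20 h at 35 °C ± 2 °C. MIC read visually as complete inhibition of growth.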

HepG2 = assay: Cytotoxicity against human HepG2 cells after 72 hrs by FMSA; format: cell-based; details: HepG2, 72 h
In short: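 HepG2 (ATCC) grown in EMEM with 10% FBS, pen/strep, 2 mM L-glutamine, used up to 20 passages. Seeded at 1000 cells/well, cultured overnight, then dosed acoustically from DMSO stocks. Eight two-fold dilutions in duplicate from top 64 or 32 µM; 72 h at 37 °C, 5% CO2. Fluorescein diacetate hydrolysis read at ex 485/em 530 nm; IC50 by non-linear regression.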

[10] = biological target: Signal peptidase I (Escherichia coli K-12) (UniProt P00803); assay: Inhibition of Escherichia coli type 1 signal peptidase lepB assessed as residual activity at 0.3125 uM preincubated for 10 mins followed by Dabcyl-VGGTATAYGAFSRPGLE-(EDANS)-OH substrate addition measured after 2 hrs by FRET based assay (reference value: 100%); in short: as §1
Signal peptidase I = Signal peptidase I (Escherichia coli K-12, UniProt P00803); assay: Inhibition of Escherichia coli type 1 signal peptidase lepB preincubated for 10 mins followed by Dabcyl-VGGTATAYGAFSRPGLE-(EDANS)-OH substrate addition measured after 2 hrs by FRET based assay; in short: as §1
Signal peptidase I, sequence (P00803 whole entry): as above

Staphylococcus aureus = assay: Antibacterial activity against Staphylococcus aureus ATCC 29213 after 16 to 20 hrs by broth microdilution method; format: functional; in short: as §2
[11] = biological target: Signal peptidase I (Escherichia coli K-12) (UniProt P00803); assay: Inhibition of Escherichia coli type 1 signal peptidase lepB assessed as residual activity at 0.0098 uM preincubated for 10 mins followed by Dabcyl-VGGTATAYGAFSRPGLE-(EDANS)-OH substrate addition measured after 2 hrs by FRET based assay (reference value: 100%); in short: as §1
[12] = biological target: Signal peptidase I (Escherichia coli K-12) (UniProt P00803); assay: Inhibition of Escherichia coli type 1 signal peptidase lepB assessed as residual activity at 0.0006 uM preincubated for 10 mins followed by Dabcyl-VGGTATAYGAFSRPGLE-(EDANS)-OH substrate addition measured after 2 hrs by FRET based assay (reference value: 100%); in short: as §1
[13] = biological target: Signal peptidase I (Escherichia coli K-12) (UniProt P00803); assay: Inhibition of Escherichia coli type 1 signal peptidase lepB assessed as residual activity at 0.0391 uM preincubated for 10 mins followed by Dabcyl-VGGTATAYGAFSRPGLE-(EDANS)-OH substrate addition measured after 2 hrs by FRET based assay (reference value: 100%); in short: as §1
Pseudomonas aeruginosa [14] = assay: Antibacterial activity against efflux defective Pseudomonas aeruginosa PAO750 after 16 to 20 hrs by broth microdilution method; format: functional; in short: as §2
Escherichia coli [15] = assay: Antibacterial activity against Escherichia coli ATCC 25922 after 16 to 20 hrs by broth microdilution method; format: functional; in short: as §2
[16] = biological target: Signal peptidase I (Escherichia coli K-12) (UniProt P00803); assay: Inhibition of Escherichia coli type 1 signal peptidase lepB assessed as residual activity at 0.0781 uM preincubated for 10 mins followed by Dabcyl-VGGTATAYGAFSRPGLE-(EDANS)-OH substrate addition measured after 2 hrs by FRET based assay (reference value: 100%); in short: as §1
Acinetobacter baumannii = assay: Antibacterial activity against Acinetobacter baumannii ATCC 19606 after 16 to 20 hrs by broth microdilution method; format: functional; details: ATCC 19606 = CIP 70.34 = JCM 6841; in short: as §2
[17] = Hemolytic activity in human RBC at 100 uM after 45 mins by spectrophotometric method relative to control; format: ADME, cell-based, Erythrocyte; details: red blood cells (erythrocytes), read-out: Activity
In short: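 Heparinized human blood; red cells washed three times in Tyrode buffer pH 7.4. Compound at 100 µM final with 1% DMSO and 50% RBC, shaken (250 rpm) 45 min at 37 °C. Cells pelleted (1000 × g, 10 min); supernatant haemoglobin at 540 nm. Percent lysis relative to buffer-only and 2% Triton X-100 controls.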

[18] = biological target: Signal peptidase I (Escherichia coli K-12) (UniProt P00803); assay: Inhibition of Escherichia coli type 1 signal peptidase lepB assessed as residual activity at 0.0012 uM preincubated for 10 mins followed by Dabcyl-VGGTATAYGAFSRPGLE-(EDANS)-OH substrate addition measured after 2 hrs by FRET based assay (reference value: 100%); in short: as §1
Klebsiella pneumoniae = assay: Antibacterial activity against Klebsiella pneumoniae ATCC 13883 after 16 to 20 hrs by broth microdilution method; format: functional; in short: as §2
[19] = biological target: Signal peptidase I (Escherichia coli K-12) (UniProt P00803); assay: Inhibition of Escherichia coli type 1 signal peptidase lepB assessed as residual activity at 0.1563 uM preincubated for 10 mins followed by Dabcyl-VGGTATAYGAFSRPGLE-(EDANS)-OH substrate addition measured after 2 hrs by FRET based assay (reference value: 100%); in short: as §1
[20] = biological target: Signal peptidase I (Escherichia coli K-12) (UniProt P00803); assay: Inhibition of Escherichia coli type 1 signal peptidase lepB assessed as residual activity at 0.0024 uM preincubated for 10 mins followed by Dabcyl-VGGTATAYGAFSRPGLE-(EDANS)-OH substrate addition measured after 2 hrs by FRET based assay (reference value: 100%); in short: as §1
[21] = biological target: Signal peptidase I (Escherichia coli K-12) (UniProt P00803); assay: Inhibition of Escherichia coli type 1 signal peptidase lepB assessed as residual activity at 2.5 uM preincubated for 10 mins followed by Dabcyl-VGGTATAYGAFSRPGLE-(EDANS)-OH substrate addition measured after 2 hrs by FRET based assay (reference value: 100%); in short: as §1

SMILES	Activity [1] [%]	MIC (Pseudomonas aeruginosa [2]) [mg/L]	Activity [3] [%]	Activity [4] [%]	Activity [5] [%]	MIC (Escherichia coli [6]) [mg/L]	Activity [7] [%]	Activity [8] [%]	MIC (Escherichia coli [9]) [mg/L]	pIC50 (HepG2)	Activity [10] [%]	pIC50 (Signal peptidase I)	MIC (Staphylococcus aureus) [mg/L]	Activity [11] [%]	Activity [12] [%]	Activity [13] [%]	MIC (Pseudomonas aeruginosa [14]) [mg/L]	MIC (Escherichia coli [15]) [mg/L]	Activity [16] [%]	MIC (Acinetobacter baumannii) [mg/L]	also measured
CCCCCCc1ccc(-c2ccc(C(=O)N[C@@H](CCCN)C(=O)N[C@H](C(=O)N[C@@H](C)C(=O)N[C@@H](CC(N)=O)C(=O)N[C@@H](C)B3OC4C[C@@H]5C[C@@H](C5(C)C)[C@]4(C)O3)[C@@H](C)O)cc2)cc1 (some centres not stated) ({Benzoyl(4-(4-hexylphenyl))}-[Orn]TAN-X1)	42.9	64 (≈ 72.1 µM)	8.5	87.3	6.3	2 (≈ 2.25 µM)	-9.9	1.8	0.5 (≈ 0.563 µM)	4.93	3.5	7.77	0.025 (≈ 0.0282 µM)	70.6	114	24.9	32 (≈ 36 µM)	8 (≈ 9.01 µM)	20.5	4 (≈ 4.5 µM)	hemolysis at 0.75 h, 100 µM [17]: 11.7%; Activity [18]: 98.6%; MIC (Klebsiella pneumoniae): 2 mg/L (≈ 2.25 µM); Activity [19]: -1.3%; Activity [20]: 91.9%; Activity [21]: -0.2%
CCCCCCc1ccc(-c2ccc(C(=O)N[C@@H](CCCN)C(=O)N[C@H](C(=O)N[C@@H](C)C(=O)N[C@H]3Cc4cn(nn4)CCO[C@@H]4C[C@@H]5OB(O[C@@H]5C4)[C@H](C)NC3=O)[C@@H](C)O)cc2)cc1	84.3	64 (≈ 72.2 µM)	42.2	91	-2.5	4 (≈ 4.52 µM)	27.1	4	4 (≈ 4.52 µM)	5.10	39.1	6.76	2 (≈ 2.26 µM)	94.3	95.3	77.8	32 (≈ 36.1 µM)	16 (≈ 18.1 µM)	65.2	8 (≈ 9.03 µM)	hemolysis at 0.75 h, 100 µM [17]: 10.6%; Activity [18]: 90.7%; MIC (Klebsiella pneumoniae): 8 mg/L (≈ 9.03 µM); Activity [19]: 57.6%; Activity [20]: 90.6%; Activity [21]: 27.1%
